Reference: paper PMC9090800 (RSC Advances, 2018)
Converted amounts (≈) assume the structure as drawn.

Tested on: C. albicans (ATCC 90028)
Experiment: In vitro anticandidal activity, broth dilution
Assay type: cell-based
Details: Candida albicans, ATCC90028, 24 h, read-out: IC50 ± S.D, C. albicans
Procedure, shortened: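 Broth dilution followed the NCCLS protocol. Test compound in DMSO was diluted in PBS, then tested at 1000 to 7.8 μg mL−1 in SD broth with about 2.5 × 10^3 cells per mL in 96-well plates. Plates were shaken 24 h at 30 °C, 150 rpm, and read at OD580. IC50 was the concentration halving absorbance versus untreated cells, taken from a log10 concentration versus % inhibition plot. Triplicates were run on separate occasions, with fluconazole as positive control.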

Point of comparison: `COc1cccc(-n2cc(Cn3c(C(=O)O)nc4ccccc4c3=O)nn2)c1` [Compound 6j, 3-((1-(3-Methoxyphenyl)-1H-1,2,3-triazol-4-yl)methyl)-4-oxo-3,4-dihydroquinazoline-2-carboxylic acid], IC50 214 ± 11 µg/mL (≈ 568 µM). Against it:
- O=C(O)c1nc2ccccc2c(=O)n1Cc1cn(-c2ccccc2Cl)nn1 [Compound 6b, 3-((1-(2-Chlorophenyl)-1H-1,2,3-triazol-4-yl)methyl)-4-oxo-3,4-dihydroquinazoline-2-carboxylic acid] — within 1.5-fold, 169 ± 3.4 µg/mL (≈ 442 µM)
- O=C(O)c1nc2ccccc2c(=O)n1Cc1cn(-c2cccc(Cl)c2)nn1 [Compound 6g, 3-((1-(3-Chlorophenyl)-1H-1,2,3-triazol-4-yl)methyl)-4-oxo-3,4-dihydroquinazoline-2-carboxylic acid] — 2.1-fold lower, 100 ± 4 µg/mL (≈ 263 µM)
- CCOC(=O)c1nc2ccccc2c(=O)n1Cc1cn(-c2ccccc2[N+](=O)[O-])nn1 [Compound 5f, Ethyl 3-((1-(2-nitrophenyl)-1H-1,2,3-triazol-4-yl)methyl)-4-oxo-3,4-dihydroquinazoline-2-carboxylate] — within 1.5-fold, 269 ± 5.5 µg/mL (≈ 641 µM)
- O=C(O)c1nc2ccccc2c(=O)n1Cc1cn(-c2ccc([N+](=O)[O-])cc2)nn1 [Compound 6p, 3-((1-(4-Nitrophenyl)-1H-1,2,3-triazol-4-yl)methyl)-4-oxo-3,4-dihydroquinazoline-2-carboxylic acid] — 3.7-fold higher, 789 ± 16.4 µg/mL (≈ 2010 µM)
- CCOC(=O)c1nc2ccccc2c(=O)n1Cc1cn(-c2cccc(C)c2)nn1 [Compound 5i, Ethyl 4-oxo-3-((1-m-tolyl-1H-1,2,3-triazol-4-yl)methyl)-3,4-dihydroquinazoline-2-carboxylate] — 1.6-fold higher, 353 ± 11.1 µg/mL (≈ 905 µM)
- O=C(O)c1nc2ccccc2c(=O)n1Cc1cn(-c2ccc(F)cc2)nn1 [Compound 6m, 3-((1-(4-Fluorophenyl)-1H-1,2,3-triazol-4-yl)methyl)-4-oxo-3,4-dihydroquinazoline-2-carboxylic acid] — within 1.5-fold, 172 ± 5.3 µg/mL (≈ 471 µM)
- CCOC(=O)c1nc2ccccc2c(=O)n1Cc1cn(-c2ccccc2F)nn1 [Compound 5c, Ethyl 3-((1-(2-fluorophenyl)-1H-1,2,3-triazol-4-yl)methyl)-4-oxo-3,4-dihydroquinazoline-2-carboxylate] — 1.9-fold lower, 110 ± 4.8 µg/mL (≈ 279 µM)
- O=C(O)c1nc2ccccc2c(=O)n1Cc1cn(-c2ccc(Cl)cc2)nn1 [Compound 6l, 3-((1-(4-Chlorophenyl)-1H-1,2,3-triazol-4-yl)methyl)-4-oxo-3,4-dihydroquinazoline-2-carboxylic acid] — within error, 221 ± 11.2 µg/mL (≈ 579 µM)
- CCOC(=O)c1nc2ccccc2c(=O)n1Cc1cn(-c2cccc([N+](=O)[O-])c2)nn1 [Compound 5k, Ethyl 3-((1-(3-nitrophenyl)-1H-1,2,3-triazol-4-yl)methyl)-4-oxo-3,4-dihydroquinazoline-2-carboxylate] — within 1.5-fold, 143 ± 2.5 µg/mL (≈ 339 µM)
- CCOC(=O)c1nc2ccccc2c(=O)n1Cc1cn(-c2ccc([N+](=O)[O-])cc2)nn1 [Compound 5p, Ethyl 3-((1-(4-nitrophenyl)-1H-1,2,3-triazol-4-yl)methyl)-4-oxo-3,4-dihydroquinazoline-2-carboxylate] — within 1.5-fold, 151 ± 15.7 µg/mL (≈ 360 µM)
- O=C(O)c1nc2ccccc2c(=O)n1Cc1cn(-c2ccccc2[N+](=O)[O-])nn1 [Compound 6f, 3-((1-(2-Nitrophenyl)-1H-1,2,3-triazol-4-yl)methyl)-4-oxo-3,4-dihydroquinazoline-2-carboxylic acid] — 3.3-fold higher, 701 ± 23.6 µg/mL (≈ 1790 µM)
- O=C(O)c1nc2ccccc2c(=O)n1Cc1cn(-c2ccccc2)nn1 [Compound 6a, 4-Oxo-3-((1-phenyl-1H-1,2,3-triazol-4-yl)methyl)-3,4-dihydroquinazoline-2-carboxylic acid] — 1.8-fold lower, 119 ± 7.6 µg/mL (≈ 342 µM)
- CCOC(=O)c1nc2ccccc2c(=O)n1Cc1cn(-c2cccc(F)c2)nn1 [Compound 5h, Ethyl 3-((1-(3-fluorophenyl)-1H-1,2,3-triazol-4-yl)methyl)-4-oxo-3,4-dihydroquinazoline-2-carboxylate] — 2.4-fold higher, 510 ± 6.4 µg/mL (≈ 1300 µM)
- CCOC(=O)c1nc2ccccc2c(=O)n1Cc1cn(-c2ccc(OC)cc2)nn1 [Compound 5o, Ethyl 3-((1-(4-methoxyphenyl)-1H-1,2,3-triazol-4-yl)methyl)-4-oxo-3,4-dihydroquinazoline-2-carboxylate] — 1.8-fold higher, 394.3 ± 1.7 µg/mL (≈ 973 µM)
- O=C(O)c1nc2ccccc2c(=O)n1Cc1cn(-c2cccc(F)c2)nn1 [Compound 6h, 3-((1-(3-Fluorophenyl)-1H-1,2,3-triazol-4-yl)methyl)-4-oxo-3,4-dihydroquinazoline-2-carboxylic acid] — 1.6-fold lower, 135 ± 2.4 µg/mL (≈ 369 µM)
- CCOC(=O)c1nc2ccccc2c(=O)n1Cc1cn(-c2ccccc2C)nn1 [Compound 5d, Ethyl 4-oxo-3-((1-o-tolyl-1H-1,2,3-triazol-4-yl)methyl)-3,4-dihydroquinazoline-2-carboxylate] — within 1.5-fold, 297 ± 5.9 µg/mL (≈ 763 µM)
- Cc1ccccc1-n1cc(Cn2c(C(=O)O)nc3ccccc3c2=O)nn1 [Compound 6d, 4-Oxo-3-((1-o-tolyl-1H-1,2,3-triazol-4-yl)methyl)-3,4-dihydroquinazoline-2-carboxylic acid] — 1.6-fold lower, 131 ± 4.3 µg/mL (≈ 363 µM)
- COc1ccc(-n2cc(Cn3c(C(=O)O)nc4ccccc4c3=O)nn2)cc1 [Compound 6o, 3-((1-(4-Methoxyphenyl)-1H-1,2,3-triazol-4-yl)methyl)-4-oxo-3,4-dihydroquinazoline-2-carboxylic acid] — 1.7-fold lower, 125 ± 5.9 µg/mL (≈ 331 µM)
- CCOC(=O)c1nc2ccccc2c(=O)n1Cc1cn(-c2cccc(OC)c2)nn1 [Compound 5j, Ethyl 3-((1-(3-methoxyphenyl)-1H-1,2,3-triazol-4-yl)methyl)-4-oxo-3,4-dihydroquinazoline-2-carboxylate] — 1.6-fold higher, 340 ± 7.4 µg/mL (≈ 840 µM)
- CCOC(=O)c1nc2ccccc2c(=O)n1Cc1cn(-c2ccccc2Cl)nn1 [Compound 5b, Ethyl 3-((1-(2-chlorophenyl)-1H-1,2,3-triazol-4-yl)methyl)-4-oxo-3,4-dihydroquinazoline-2-carboxylate] — 1.7-fold lower, 124 ± 18.4 µg/mL (≈ 304 µM)
- CCOC(=O)c1nc2ccccc2c(=O)n1Cc1cn(-c2ccc(C(=O)O)cc2)nn1 [Compound 5q, 4-(4-((2-(ethoxycarbonyl)-4-oxoquinazolin-3(4H)-yl)methyl)-1H-1,2,3-triazol-1-yl)benzoic acid] — 1.6-fold higher, 342 ± 5.7 µg/mL (≈ 816 µM)
- CCOC(=O)c1nc2ccccc2c(=O)n1Cc1cn(-c2ccccc2)nn1 [Compound 5a, Ethyl 4-oxo-3-((1-phenyl-1H-1,2,3-triazol-4-yl)methyl)-3,4-dihydroquinazoline-2-carboxylate] — within error, 228 ± 3.8 µg/mL (≈ 607 µM)
- CCOC(=O)c1nc2ccccc2c(=O)n1Cc1cn(-c2ccc(Cl)cc2)nn1 [Compound 5l, Ethyl 3-((1-(4-chlorophenyl)-1H-1,2,3-triazol-4-yl)methyl)-4-oxo-3,4-dihydroquinazoline-2-carboxylate] — within error, 216 ± 3.5 µg/mL (≈ 526 µM)
- O=C(O)c1ccc(-n2cc(Cn3c(C(=O)O)nc4ccccc4c3=O)nn2)cc1 [Compound 6q, 3-((1-(4-Carboxyphenyl)-1H-1,2,3-triazol-4-yl)methyl)-4-oxo-3,4-dihydroquinazoline-2-carboxylic acid] — 4.3-fold higher, 916 ± 15.5 µg/mL (≈ 2340 µM)
- O=C(O)c1nc2ccccc2c(=O)n1Cc1cn(-c2cccc([N+](=O)[O-])c2)nn1 [Compound 6k, 3-((1-(3-Nitrophenyl)-1H-1,2,3-triazol-4-yl)methyl)-4-oxo-3,4-dihydroquinazoline-2-carboxylic acid] — 3.3-fold higher, 701 ± 23.6 µg/mL (≈ 1790 µM)
- CCOC(=O)c1nc2ccccc2c(=O)n1Cc1cn(-c2ccc(F)cc2)nn1 [Compound 5m, Ethyl 3-((1-(4-fluorophenyl)-1H-1,2,3-triazol-4-yl)methyl)-4-oxo-3,4-dihydroquinazoline-2-carboxylate] — within error, 209 ± 6.5 µg/mL (≈ 532 µM)
